From ChEMBL document CHEMBL1126587, “Novel 6-alkoxypurine 2',3'-dideoxynucleosides as inhibitors of the cytopathic effect of the human immunodeficiency virus” (J Med Chem, 1993) come the findings set out here.

Substrate in series [1]: CCOc1ncnc2c1ncn2C1CCC(CO)O1
Briefly: (§1) Michaelis-Menten constant for adenosine deaminase assay in calf intestine. Summed up: (§2)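 Calf intestinal adenosine deaminase, dialyzed against deionized water to remove ammonium sulfate. Dealkoxylation/deamination followed spectrophotometrically at 25 °C, pH 6.8 (adenosine: Δε −5.85 mM⁻¹cm⁻¹ at 270 nm). Km from initial velocity analysis. Relative velocity compares 100 μM dideoxynucleoside against 100 μM adenosine.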

Substrate in series [2]: COc1ncnc2c1ncn2C1CCC(CO)O1
The series is described as §1. In outline: as §2

Substrate in series [3]: Nc1ncnc2c1ncn2[C@H]1CC[C@@H](CO)O1
Briefly: Compound was tested for adenosine deaminase assay in calf intestine. Summed up: as §2

B1: Adenosine deaminase (Bos taurus), P56658 (protein)
chain: MAQTPAFNKPKVELHVHLDGAIKPETILYYGRKRGIALPADTPEELQNIIGMDKPLSLPEFLAKFDYYMPAIAGCREAVKRIAYEFVEMKAKDGVVYVEVRYSPHLLANSKVEPIPWNQAEGDLTPDEVVSLVNQGLQEGERDFGVKVRSILCCMRHQPSWSSEVVELCKKYREQTVVAIDLAGDETIEGSSLFPGHVKAYAEAVKSGVHRTVHAGEVGSANVVKEAVDTLKTERLGHGYHTLEDATLYNRLRQENMHFEVCPWSSYLTGAWKPDTEHPVVRFKNDQVNYSLNTDDPLIFKSTLDTDYQMTKNEMGFTEEEFKRLNINAAKSSFLPEDEKKELLDLLYKAYGMPSPASAEQCL
Turning to B1, the values for the Km in series [1], in series [2] and in series [3] were 650 µM, 150 µM and 45 µM, respectively.

As a reminder, the Km is the concentration of substrate that gives half-maximal velocity.
